Assay type in all cases: functional, organism-based
Assay [1] relates to Cunninghamella bertholletiae. Kind of assay: Antifungal activity against Cunninghamella bertholletiae FMR 9598 infected in neutropenic OF1 mouse assessed as increase in mouse survival rate at 0.8 mg/kg, iv qd administered 1 day after infection for 7 days relative to untreated control. Details: dose 0.8 mg/kg. A digest of the protocol: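 Male OF1 mice (~30 g) were made neutropenic with cyclophosphamide 200 mg/kg i.p. plus 5-fluorouracil 150 mg/kg i.v. 1 day before challenge. Challenge was 1 × 10⁴ CFU sporangiospores in 0.2 ml saline via the lateral tail vein. Mice got ceftazidime 5 mg/day s.c. on days 1–7. Dosing started 24 h post-challenge for 7 days. There were 10 mice/group, observed daily for 20 days. Kaplan-Meier analysis with log-rank test.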

The subject of assay [2] is Cunninghamella bertholletiae. Description: Antifungal activity against Cunninghamella bertholletiae UTSCH 05-2275 infected in diabetic OF1 mouse assessed as decreased fungal load in lung at 0.8 mg/kg, iv qd administered 1 day post infection measured after 4 to 5 days relative to untreated control. Also noted: dose 0.8 mg/kg. A digest of the protocol: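 Diabetic OF1 mice (streptozocin 210 mg/kg i.p.; glucose >250 mg/dl) were infected i.v. with 1 × 10⁵ CFU, with ceftazidime cover. Ten per group were treated from day 1 and killed day 5, or day 4 if moribund. Half-organ homogenates (brain, lung, kidney) in 1 ml saline were serially diluted 10-fold on PDA, incubated 24 h at 35°C, and reported as log₁₀ CFU/g tissue.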

Assay [3] has as its system Cunninghamella bertholletiae. Description: Antifungal activity against Cunninghamella bertholletiae UTHSC 04-2581 infected in neutropenic OF1 mouse assessed as decreased fungal load in lung at 0.8 mg/kg, iv qd administered 1 day post infection measured after 4 to 5 days relative to untreated control. Also noted: dose 0.8 mg/kg. The essentials: (§1)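 Neutropenic male OF1 mice (cyclophosphamide 200 mg/kg i.p. plus 5-fluorouracil 150 mg/kg i.v., day −1) were given 1 × 10⁴ CFU sporangiospores i.v. in 0.2 ml saline. Treatment from 24 h: 0.8 mg/kg i.v. or oral doses once daily; 10 mice per group. Killed at day 5 (day 4 if moribund). About half of brain, lungs and kidneys homogenized in saline; 10-fold dilutions plated on PDA for 24 h at 35°C; log₁₀ CFU/g tissue.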

In assay [4] the test system is Cunninghamella bertholletiae. Kind of assay: Antifungal activity against Cunninghamella bertholletiae UTHSC 05-2275 infected in neutropenic OF1 mouse assessed as decreased fungal load in lung at 0.8 mg/kg, iv qd administered 1 day post infection measured after 4 to 5 days relative to untreated control. Details: dose 0.8 mg/kg. A digest of the protocol:
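Neutropenic male OF1 mice (cyclophosphamide 200 mg/kg i.p. + 5-fluorouracil 150 mg/kg i.v., day −1) were infected i.v. with 1 × 10⁴ CFU. Ten mice per group were treated from day 1 and killed by CO₂ on day 5, or on day 4 if moribund. Half of each brain, lung and kidney was homogenized in 1 ml saline. Ten-fold dilutions were plated on PDA for 24 h at 35°C and counted as log₁₀ CFU/g.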

For assay [5], the system named is Cunninghamella bertholletiae. Description: Antifungal activity against Cunninghamella bertholletiae FMR-9598 infected in neutropenic OF1 mouse assessed as decreased fungal load in lung at 0.8 mg/kg, iv qd administered 1 day post infection measured after 4 to 5 days relative to untreated control. Details: dose 0.8 mg/kg. A digest of the protocol: as §1
For assay [6], the system named is Cunninghamella bertholletiae. Description: Antifungal activity against Cunninghamella bertholletiae UTHSC 03-2241 infected in neutropenic OF1 mouse assessed as decreased fungal load in brain at 60 mg/kg, po qd administered 1 day post infection measured after 4 to 5 days relative to untreated control. Also noted: dose 60 mg/kg. A digest of the protocol: as §1
In assay [7] the test system is Cunninghamella bertholletiae. Kind of assay: Antifungal activity against Cunninghamella bertholletiae UTHSC 05-2275 infected in neutropenic OF1 mouse assessed as decreased fungal load in lung at 40 mg/kg, po qd administered 1 day post infection measured after 4 to 5 days relative to untreated control. Details: dose 40 mg/kg. A digest of the protocol:
as §1

The test system of assay [8] is Cunninghamella bertholletiae. Kind of assay: Antifungal activity against Cunninghamella bertholletiae UTSCH 05-2275 infected in diabetic OF1 mouse assessed as decreased fungal load in kidney at 40 mg/kg, po qd administered 1 day post infection measured after 4 to 5 days relative to untreated control. Also noted: dose 40 mg/kg. A digest of the protocol: (§2)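 Diabetic male OF1 mice (streptozocin 210 mg/kg i.p.; glucose above 250 mg/dl) were challenged i.v. with 1 × 10⁵ CFU sporangiospores. Oral once-daily dosing from day 1 for 7 days; 10 mice per group. Killed at day 5 (day 4 if moribund). About half of each organ homogenized in saline; serial 10-fold dilutions plated on PDA for 24 h at 35°C; log₁₀ CFU/g tissue.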

Assay [9] has as its system Cunninghamella bertholletiae. Description: Antifungal activity against Cunninghamella bertholletiae UTSCH 05-2275 infected in diabetic OF1 mouse assessed as decreased fungal load in lung at 60 mg/kg, po qd administered 1 day post infection measured after 4 to 5 days relative to untreated control. Also noted: dose 60 mg/kg. The essentials:
(§3)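 Male OF1 mice (mean 30 g) made diabetic with a single i.p. dose of streptozocin 210 mg/kg; blood glucose >250 mg/dl at day 10 qualified. Ceftazidime 5 mg/day s.c. given on days 1–7. Challenge by lateral tail vein with 1 × 10⁵ CFU sporangiospores in 0.2 ml saline. Oral dosing once daily for 7 days, starting 1 day after challenge. Untreated controls. Ten mice per group.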

The test system of assay [10] is Cunninghamella bertholletiae. Kind of assay: Antifungal activity against Cunninghamella bertholletiae UTSCH 05-2275 infected in diabetic OF1 mouse assessed lung at 60 mg/kg, po qd administered 1 day post infection measured after 4 to 5 days relative to untreated control. Also noted: dose 60 mg/kg. The essentials: as §3
Assay [11] relates to Cunninghamella bertholletiae. Kind of assay: Antifungal activity against Cunninghamella bertholletiae UTSCH 05-2275 infected in diabetic OF1 mouse assessed as decreased fungal load in brain at 80 mg/kg, po qd administered 1 day post infection measured after 4 to 5 days relative to untreated control. Details: dose 80 mg/kg. A digest of the protocol:
as §2

The subject of assay [12] is Cunninghamella bertholletiae. Kind of assay: Antifungal activity against Cunninghamella bertholletiae UTHSC 05-2275 infected in neutropenic OF1 mouse assessed as increase in mouse survival rate at 60 mg/kg, po qd administered 1 day after infection for 7 days relative to untreated control. Details: dose 60 mg/kg. The essentials: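 Male OF1 mice, about 30 g, made neutropenic with cyclophosphamide 200 mg/kg i.p. plus 5-fluorouracil 150 mg/kg i.v. 1 day before challenge. Infected i.v. via the lateral tail vein with 1 × 10⁴ CFU of hemacytometer-counted sporangiospores in 0.2 ml saline. Ceftazidime 5 mg/day s.c. on days 1–7. Oral treatment started 24 h after challenge; 10 mice per group; checked daily for 20 days; Kaplan-Meier mean survival time, log-rank test.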

Active and inactive are the calls of the source. The calls are words filed in the database; no cut-off is given here.

Drawing on ChEMBL document CHEMBL1671756, “In vitro and in vivo antifungal susceptibilities of the Mucoralean fungus Cunninghamella” (2010), this text covers Activity for two compounds.

Turning to `C[C@@H]1[C@H](O)[C@@H](C)/C=C/C=C/C=C/C=C/C=C/C=C/C=C/[C@H](O[C@@H]2O[C@H](C)[C@@H](O)[C@H](N)[C@@H]2O)C[C@@H]2O[C@](O)(C[C@@H](O)C[C@@H](O)[C@H](O)CC[C@@H](O)C[C@@H](O)CC(=O)O[C@H]1C)C[C@H](O)[C@H]2C(=O)O` [AMPHOTERICIN B], the result in assay [1] and in assay [2] was inactive. Moreover, the result in [3], in assay [4] and in [5] was Active.

`CC[C@@H]([C@H](C)O)n1ncn(-c2ccc(N3CCN(c4ccc(OC[C@@H]5CO[C@@](Cn6cncn6)(c6ccc(F)cc6F)C5)cc4)CC3)cc2)c1=O` [POSACONAZOLE]: the outcome in [6], in assay [7], in [8], in assay [9], in assay [10] and in assay [11] was Active. Besides, the result in assay [12] was Active.
